Assay results reported in ChEMBL document CHEMBL4513216, “Probing the Open Global Health Chemical Diversity Library for Multistage-Active Starting Points for Next-Generation Antimalarials” (ACS Infect Dis, 2020).

Assay: Toxicity liver stage against HepG2, at 10uM
Format: cell-based
Set-up: test concentration 10 uM, cell line HepG2-A16-CD81EGFP
Conditions: human, HepG2-A16-CD81EGFP cells; read-out: INHIBITION
Method in brief: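 Uninfected HepG2-A16-CD81EGFP cells, 3 × 10^3 per well, 1536-well, plated on prespotted compound at 10 μM final, parasite-free screening media added to match infected plates; puromycin 10 μM positive, DMSO 0.5% negative; run in parallel with 48 h PbLuc assay at 37 °C, 5% CO2; viability by CellTiter-Glo luminescence, normalized to controls.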

Row | Compound | cytotoxicity at 10 µM [%]
1 | Cc1ccsc1C(=O)N1CCCn2c(nc(CN(C)C)cc2=O)C1 | -0.385
2 | O=C(Cn1nc2c(cc1=O)CCCC2)NC(C(=O)O)c1ccccc1 (stereo not given) | 5.7
3 | CCN(CCOC)C(=O)CCc1scnc1C | -15.8
4 | Cn1cc(CN2CC[C@H]3OCC[C@@H](C(=O)NC4CCCC4)[C@@H]3C2)cn1 | 0.835
5 | CCOC(=O)N[C@H]1C[C@@H](C(=O)NCc2cccc(Cl)c2)N(C)C1 | -3.89
6 | O=C(c1ccco1)N1CCCC2(CN(Cc3ccc(F)cc3)CCO2)C1 (stereo not given) | 0.0288
7 | COc1ccc(Oc2ccc(CNC(=O)C(C)n3cncn3)cn2)cc1 (stereo not given) | 5.42
8 | Cc1occc(=O)c1OCc1noc(C(=O)NCC(C)C)n1 | 6.43
9 | N#Cc1cccc(NC(=O)CCn2nc(-c3cccs3)oc2=O)c1 | -2
10 | CCc1cc(C)nc(N2CCN(C(C)c3nc(C)no3)CC2)n1 (stereo not given) | -2.64
11 | Cc1ncc(-c2ccnc(NCCO)n2)c(C2CCCCC2)n1 | -11
12 | Cc1nc(C)n(CC2CCCN(Cc3cccc4c3OCCO4)C2)n1 (stereo not given) | -5.23
13 | CCN(CC(=O)Nc1c(C)nn(C)c1C)CC(O)c1ccc(C)cc1 (stereo not given) | -8.14
14 | COCCN(C)C(=O)Nc1cc2c(cc1SC)OCCO2 | 4.69
15 | CC(C(=O)NCCc1cccs1)N1CCC(n2ccnc2)CC1 (stereo not given) | -16
16 | COc1cc(CNC(=O)c2csc(Br)c2)ccn1 | -5.76
17 | CC(O)CN1CCC(CNCc2cccc(C(=O)N(C)C)c2)CC1 (stereo not given) | -12.8
18 | CC1CCC(NS(=O)(=O)CC(=O)Nc2ccc(N3CCCC3)cn2)CC1 (stereo not given) | 1.54
19 | CN(c1nccc(-c2cnc3sccn3c2=O)n1)C1CCCCC1 | -8.44
20 | Cc1ccc(N(CCC#N)C(=O)CCc2cccnc2)cc1C | -7.68
21 | CCN(Cc1cccc(F)c1)Cc1nc2c(cnn2C)c(=O)[nH]1 | 3.71
22 | Cc1noc(C)c1CCCNC(=O)C1CCN(C(=O)C2CCC2)CC1 | 3.72

Row | Compound | cytotoxicity at 10 µM [%]
23 | Cc1nnc(NC(=O)NCc2ccoc2)s1 | -1.36
24 | O=C(c1cccnc1-n1cncn1)N1CCN(c2ccccc2)CC1 | 4.06
25 | Cc1cccc(C(=O)Nc2ccc(OC3CCN(C)CC3)cc2)c1 | -26.1
26 | COCCC(=O)N1CC[C@H]2O[C@@H](C)C[C@H]2C1 | -72.4
27 | Cc1ncc(C)c(N2CCCC(CO)(Cc3cccc(Cl)c3)C2)n1 (stereo not given) | 59.4
28 | CC1CCCN(C(=O)Cn2cc(I)cn2)C1 (stereo not given) | 0.106
29 | COCCNCc1cc2ccc(C)c(C)c2[nH]c1=O | 5.13
30 | Cc1nc2c(c(NCc3cnc4c(c3)CCC4)n1)CNC2 | -3.57
31 | Cn1cnnc1C1CCN(C(=O)CCCOCc2ccccc2)CC1 | -7.06
32 | CCCS(=O)(=O)c1ccc(N2CCN(Cc3ccccc3)CC2)nn1 | -5.93
33 | N#Cc1cccnc1N1CCC(C2CCCCCN2C(=O)C2CC2)CC1 (stereo not given) | 1.95
34 | Cn1nc(CN2CCC(c3ccncc3)CC2)c2c(Cl)cccc21 | -6.06
35 | CC(C)c1cc(N2CCC3(CC2)CN(C)CCN3C)ncn1 | -16.2
36 | Cc1nc(CN2CCO[C@H]3[C@@H](OCc4cccnc4)CC[C@@H]32)cs1 | -0.587
37 | CC1CCC(N2CCC(NS(=O)(=O)CCOC(C)C)CC2)CC1 (stereo not given) | -0.45
38 | Cc1ccc2c(n1)N(C)CCN(Cc1ccco1)C2 | -4.97
39 | CSCCc1ccc(NC(=O)NC(C)Cn2cncn2)cc1 (stereo not given) | 2.56
40 | Cc1ccc(-c2csc(N)c2C#N)c(C)c1 | 10.5
41 | c1cc(CO[C@@H]2CN(Cc3ccoc3)[C@@H]3CCCO[C@@H]32)ccn1 | -102
42 | Cc1[nH]ccc1C(=O)N[C@H]1CN(CCO)C[C@@H]1C1CC1 | 3.07
43 | NC1(C(=O)NCCC2CN(Cc3ccco3)CCO2)CCCC1 (stereo not given) | -1.03
44 | CCn1nc(C)cc1S(=O)(=O)N1CCC2(CCCN(C(C)C)C2=O)C1 (stereo not given) | -16.3

Row | Compound | cytotoxicity at 10 µM [%]
45 | COc1cnc(N2CCN(C)CC2)nc1-c1ccnn1C | 0.868
46 | Cn1ccc2c(-c3nccc(N)n3)ccnc21 | -16
47 | CN(C)C(=O)NC1COC2(CCN(S(=O)(=O)c3ccccc3)CC2)C1 (stereo not given) | -88.5
48 | Cc1ccc(C(=O)N2C[C@@H]3CN(c4ncccn4)C[C@@H]3C2)cn1 | 6.86
49 | O=C1N(Cc2cccc(F)c2)CCC12CCN(c1ccccn1)CC2 | -1.16
50 | O=C(c1ccc2c(c1)CCC2)N1CCn2ncnc2C1 | -5.26
51 | O=C(Cc1cccnc1)N1CCC(OCc2ccccc2)CC1 | -1.96
52 | CC(c1ccncn1)N(C)S(=O)(=O)NCc1ccccc1 (stereo not given) | -81.5
53 | Cc1ccc(C)c(C(NC2CCCC2)c2cccnc2)c1 (stereo not given) | 23.5
54 | CC(SCC(=O)N(C)CC(=O)NC1CC1)c1ccccc1F (stereo not given) | -2.49
55 | c1cnn(CC2CCCN2Cc2ccc(-n3cccn3)cc2)c1 (stereo not given) | -4.8
56 | COc1cccc(CCCN2CCC(N(C)S(C)(=O)=O)CC2)c1 | -3.88
57 | O=C1O[C@@H]2CN(Cc3ccsc3)C[C@@H]2N1Cc1ccccn1 | 9.77
58 | COc1cc(OC)cc(N2CCC(NC(=O)c3ccc[nH]3)CC2)c1 | -4.83
59 | O=C(CCc1cc2n(n1)CCCNC2)NCCS(=O)(=O)N1CCCC1 | 0.698
60 | COCCNCc1cc2c(C)cc(C)cc2n2c(=O)n(C)nc12 | -10.3
61 | CCCn1nccc1-c1cc(C2CCN(C(C)=O)CC2)ccn1 | -1.68
62 | Cc1noc([C@@H](C)NCc2ccc(F)cc2)c1C(=O)O | -5.57
63 | CC(C)C(=O)N1CC[C@H]2N(C)CC[C@@]2(C(=O)Nc2ccccc2)CC1 | -107
64 | NCC1Cc2cc(-c3nccc(N4CCC(O)CC4)n3)cc(F)c2O1 (stereo not given) | 14.2
65 | Cc1ccc(CNC(=O)c2ccc(=O)n(C)n2)c(OCC2CC2)c1 | -5.92
66 | c1ccc(O[C@H]2COCCN(Cc3cccc4c3OCO4)C2)cc1 | 3.53

Row | Compound | cytotoxicity at 10 µM [%]
67 | CC1COCCN1Cc1nc(-c2ccc(F)cc2)no1 (stereo not given) | -9.4
68 | Cc1nnc(CCNC2CCN(c3ncnc4c(C)csc34)CC2)s1 | 20.7
69 | O=C1N(Cc2ccccc2F)CCCC12CCN(C1CCSCC1)C2 (stereo not given) | 0.0366
70 | Cc1ncnc2c1CCN(CC(=O)N(C)C)CC2 | -101
71 | Cc1noc(C)c1-c1ccc(C2CCCN2CCC(N)=O)nc1 (stereo not given) | 1.94
72 | NC(=O)C1CCN(C(=O)Cc2ccc(Cl)c(Cl)c2)CC1 | 5.82
73 | CC(C)(C)CC(=O)NCC(=O)NCC(O)c1ccc2ccccc2c1 (stereo not given) | 9.73
74 | Cn1c(CN2CCOCC2)nnc1C1CCN(C(=O)C2CCCC2)CC1 | -17.8
75 | CSc1ccccc1CN1CCCn2nc(CNC(=O)N(C)C)cc2C1 | -25.5
76 | CCn1nc(CC(C)C)cc1C(=O)N1CCCOC(CN2CCCC2)C1 (stereo not given) | -7.66
77 | O=C(C1CCOC1)N1CCC(Cn2cc(-c3ccsc3)nn2)CC1 (stereo not given) | -0.039
78 | CN(c1ccc2ccccc2c1)S(=O)(=O)c1cc(C(=O)O)cs1 | 1.2
79 | CS(=O)(=O)N1CCCn2nc(CNc3ncccn3)cc2C1 | 4.83
80 | O=C(Nc1cccn(CC(F)(F)F)c1=O)c1ccncc1F | 0.315
81 | COc1ncccc1-c1ncccc1NC(=O)C(C)C | 3.78
82 | CC(C)n1ccnc1C1CCN(C(=O)c2ccccc2)CC1 | -10.9
83 | O=C1CO[C@@H]2CN(CC3CCOCC3)C[C@H]2N1Cc1ccncc1 | -139
84 | CS(=O)(=O)N1C[C@H]2CN(CC3CC3)C(=O)[C@H]2C1 | 6.53
85 | O=C1CCC2(CCOC2)CN1Cc1nncn1CCc1ccccc1 (stereo not given) | -0.506
86 | CC(C)C(NC(=O)c1nc(N2CCOCC2)ncc1Cl)c1cccs1 (stereo not given) | -44.3
87 | CNC(=O)[C@H]1C[C@H]2CN(Cc3ccccc3)C[C@@H]1O2 | 8.84
88 | CC(O)(CNC(=O)c1cccnc1-n1cccn1)c1ccco1 (stereo not given) | 3.09

Row | Compound | cytotoxicity at 10 µM [%]
89 | CC(C)N(C)C(=O)CSCc1ccc(S(=O)(=O)N(C)C)o1 | 19.1
90 | Cc1nn(C)c(Cl)c1C1CCCN1c1ncnc2c1CCC2 (stereo not given) | 19.1
91 | O=C1NCCN1C1CCN(Cc2nc(-c3ccoc3)no2)CC1 | -9.06
92 | C[C@H]1CN(C(=O)c2cscn2)C[C@@]12CCN(c1ccsc1)C2=O | -80.7
93 | CCc1cc(O)nc(C2CCCN2C(=O)COC)n1 (stereo not given) | -11.5
94 | CC(C)CCN1CCCC(Cn2cc(CCO)nn2)C1 (stereo not given) | -6.02
95 | Cc1ccccc1SC1CCN(C(=O)C2CNC(=O)N2)CC1 (stereo not given) | -2.22
96 | FC(F)(F)c1ccc2[nH]c([C@H]3CCNC3)nc2c1 | 2.91
97 | COc1ncc(CN2C[C@@H]3CC[C@@](O)(c4ccc(C)cn4)[C@@H]3C2)cn1 | -10.3
98 | O=C(NCCc1ccc2c(c1)OCO2)C1CCCN(Cc2ccco2)C1 (stereo not given) | 0.209
99 | CCOc1ccc(CC(CNC(=O)c2ccc(C)o2)C(N)=O)cc1 (stereo not given) | 3.58
100 | CC(C)(C)C(N)C1=NC(=C2N=CN=N2)NO1 (stereo not given) | -16.9
101 | O=C([C@@H]1C[C@@H]2CCN(Cc3ccccn3)C[C@H]2O1)N1CCCO1 | 2.29
102 | O=C1[C@H]2CN(Cc3ccc(F)cc3)C[C@H]2CN1CCN1CCCC1 | -13.2
103 | CC(NC(=O)CN1CCN(Cc2ccc(Br)s2)CC1)c1ccccc1 (stereo not given) | 8.44
104 | CCc1nsc(NC2CCCn3nc(COC)nc32)n1 (stereo not given) | 14.1
105 | CCn1ccnc1-c1nc2cc(S(=O)(=O)N3CCCC3)ccc2n1C | -22.3
106 | O=C1CC(c2ccc(C(=O)O)cc2)c2c(sc3c2CCCC3)N1 (stereo not given) | -5.14
107 | CN(C)c1cc(CNC(=O)c2cc(Cl)ccn2)ccn1 | -15
108 | Cc1nc(C(C)NCc2cc(O)c3cccc(F)c3n2)cs1 (stereo not given) | 8.33
109 | O=C(C[C@@H]1COC[C@H]2CN(Cc3ccccn3)C[C@@H]12)N1CCOCC1 | -1.63
110 | COCc1noc(-c2ccc(N3CCCCC3CO)nc2)n1 (stereo not given) | -2.38
